In brackets after ≈: the same amount, converted by molar mass.
These molecules were tested on Mythimna separata (assay: Larvicidal activity against Oriental armyworm).
Type: functional
Method in brief: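 Oriental armyworm (Mythimna separata) larvae dosed by foliar application. Each treatment run in triplicate. LC50 derived by Probit analysis. Reference insecticides were tested under the same conditions.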

Question: Which LC50 does the source give for `Cc1cc(C)cc(C(=O)N(NC(=O)c2ccc3c(c2Cl)OCCO3)C(C)(C)C)c1` here?
Answer: 1.4 µg/mL (≈ 3.36 µM)

Question: `CC(C)(C)N(NC(=O)c1ccc2c(c1Cl)CCCO2)C(=O)c1ccccc1[N+](=O)[O-]` was tested. Which LC50 did it give?
Answer: 6.54 µg/mL (≈ 15.1 µM)

Question: With `CC(C)(C)N(NC(=O)c1ccc2c(c1Cl)CCCO2)C(=O)c1ccccc1F` as the molecule, how does the LC50 read?
Answer: 4.75 µg/mL (≈ 11.7 µM)

Question: How did the LC50 turn out when `CC(C)(C)N(NC(=O)c1ccc2c(c1Cl)CCCO2)C(=O)c1cc(Cl)cc(Cl)c1` was run?
Answer: 4.11 µg/mL (≈ 9.02 µM)

Question: With `CC(C)(C)N(NC(=O)c1ccc2c(c1Cl)CCCO2)C(=O)c1ccc(Cl)cc1[N+](=O)[O-]` as the molecule, how does the LC50 read?
Answer: 2.73 µg/mL (≈ 5.85 µM)

Question: For `CC(C)(C)N(NC(=O)c1ccc2c(c1Cl)CCCO2)C(=O)c1ccc([N+](=O)[O-])cc1Cl`, which LC50 is on record?
Answer: 8.47 µg/mL (≈ 18.2 µM)

Question: Which LC50 does the source give for `Cc1cc(C)cc(C(=O)N(NC(=O)c2ccc3c(c2C)OCCO3)C(C)(C)C)c1` here?
Answer: 1.4 µg/mL (≈ 3.53 µM)

Question: Which LC50 does the source give for `COc1cc(C(=O)N(NC(=O)c2ccc3c(c2Cl)CCCO3)C(C)(C)C)cc(OC)c1OC` here?
Answer: 42.7 µg/mL (≈ 89.4 µM)

Question: `CC(C)(C)N(NC(=O)c1ccc2c(c1Cl)CCCO2)C(=O)c1ccccc1Cl` was tested. Which LC50 did it give?
Answer: 10.8 µg/mL (≈ 25.5 µM)

Question: How did the LC50 turn out when `Cc1cc(C)cc(C(=O)N(NC(=O)c2ccc3c(c2Cl)CCCO3)C(C)(C)C)c1` [N'-TERT-BUTYL-N'-(3,5-DIMETHYLBENZOYL)-N-5-CHLORO-6-CHROMANECARBOHYDRAZIDE] was run?
Answer: 2.25 µg/mL (≈ 5.42 µM)

Question: With `CC(C)(C)N(NC(=O)c1ccc2c(c1Cl)CCCO2)C(=O)c1ccc(I)cc1` as the molecule, how does the LC50 read?
Answer: 43.5 µg/mL (≈ 84.9 µM)

Question: Which LC50 does the source give for `CC(C)(C)N(NC(=O)c1ccc2c(c1Cl)CCCO2)C(=O)c1ccc(Cl)cc1Cl` here?
Answer: 4.11 µg/mL (≈ 9.02 µM)

Question: With `Cc1cc(C)c(C(=O)N(NC(=O)c2ccc3c(c2Cl)CCCO3)C(C)(C)C)c(C)c1` as the molecule, how does the LC50 read?
Answer: > 500 µg/mL

Question: For `CC(C)(C)N(NC(=O)c1ccc2c(c1Cl)CCCO2)C(=O)c1cccc(I)c1`, which LC50 is on record?
Answer: 30.2 µg/mL (≈ 58.9 µM)

Question: Which LC50 does the source give for `CC(C)(C)N(NC(=O)c1ccc2c(c1Cl)CCCO2)C(=O)c1c(Cl)cc(C(F)(F)F)cc1Cl` here?
Answer: > 500 µg/mL

Question: `CC(C)(C)N(NC(=O)c1ccc2c(c1Cl)CCCO2)C(=O)c1ccc([N+](=O)[O-])cc1` was tested. Which LC50 did it give?
Answer: 29.7 µg/mL (≈ 68.8 µM)

Question: Which LC50 does the source give for `CC(C)(C)N(NC(=O)c1ccc2c(c1Cl)CCCO2)C(=O)c1cccc(Cl)c1` here?
Answer: 5.98 µg/mL (≈ 14.2 µM)

Question: With `CC(C)(C)N(NC(=O)c1ccccc1)C(=O)c1ccccc1` [RH-5849] as the molecule, how does the LC50 read?
Answer: 24.4 µg/mL (≈ 82.3 µM)

Question: Which LC50 does the source give for `Cc1ccccc1C(=O)N(NC(=O)c1ccc2c(c1Cl)CCCO2)C(C)(C)C` here?
Answer: 31.3 µg/mL (≈ 78.1 µM)

Question: With `COc1ccc(C(=O)N(NC(=O)c2ccc3c(c2Cl)CCCO3)C(C)(C)C)cc1` as the molecule, how does the LC50 read?
Answer: 25.1 µg/mL (≈ 60.1 µM)

Question: How did the LC50 turn out when `CC(C)(C)N(NC(=O)c1ccc2c(c1Cl)CCCO2)C(=O)c1ccc(Cl)cc1` was run?
Answer: 4.06 µg/mL (≈ 9.64 µM)

Question: How did the LC50 turn out when `COc1ccccc1C(=O)N(NC(=O)c1ccc2c(c1Cl)CCCO2)C(C)(C)C` was run?
Answer: 10.1 µg/mL (≈ 24.2 µM)

Question: With `Cc1ccc(C(=O)N(NC(=O)c2ccc3c(c2Cl)CCCO3)C(C)(C)C)c(C)c1` as the molecule, how does the LC50 read?
Answer: 6.14 µg/mL (≈ 14.8 µM)

Question: For `Cc1cccc(C(=O)N(NC(=O)c2ccc3c(c2Cl)CCCO3)C(C)(C)C)c1`, which LC50 is on record?
Answer: 2.78 µg/mL (≈ 6.93 µM)

Question: How did the LC50 turn out when `CC(C)(C)N(NC(=O)c1ccc2c(c1Cl)CCCO2)C(=O)c1ccc(F)cc1F` was run?
Answer: 5.69 µg/mL (≈ 13.5 µM)

Question: With `CCOc1ccc(C(=O)N(NC(=O)c2ccc3c(c2Cl)CCCO3)C(C)(C)C)cc1` as the molecule, how does the LC50 read?
Answer: 215 µg/mL (≈ 500 µM)

Question: Which LC50 does the source give for `CC(C)(C)N(NC(=O)c1ccc2c(c1Cl)CCCO2)C(=O)c1ccccc1` here?
Answer: 5 µg/mL (≈ 12.9 µM)

Question: `COc1cccc(C(=O)N(NC(=O)c2ccc3c(c2Cl)CCCO3)C(C)(C)C)c1` was tested. Which LC50 did it give?
Answer: 11.4 µg/mL (≈ 27.3 µM)

Question: For `CC(C)(C)N(NC(=O)c1ccc2c(c1Cl)CCCO2)C(=O)c1cccc([N+](=O)[O-])c1`, which LC50 is on record?
Answer: 399 µg/mL (≈ 924 µM)

Question: For `CC(C)(C)N(NC(=O)c1ccc2c(c1Cl)CCCO2)C(=O)c1c(Cl)cc(Cl)cc1Cl`, which LC50 is on record?
Answer: > 500 µg/mL

Question: For `Cc1ccc(C(=O)N(NC(=O)c2ccc3c(c2Cl)CCCO3)C(C)(C)C)cc1`, which LC50 is on record?
Answer: 5.57 µg/mL (≈ 13.9 µM)

Question: `COc1ccc(C(=O)N(NC(=O)c2ccc3c(c2Cl)CCCO3)C(C)(C)C)cc1OC` was tested. Which LC50 did it give?
Answer: 19.8 µg/mL (≈ 44.2 µM)

Question: For `CCc1ccc(C(=O)NN(C(=O)c2cc(C)cc(C)c2)C(C)(C)C)cc1` [TEBUFENOZIDE], which LC50 is on record?
Answer: 1.59 µg/mL (≈ 4.51 µM)
